pEC50, pIC50, pKi: −log10 of the molar value. The source made the active and inactive calls. No cut-off for these calls is given here.
Experiments:
[1] = target: Sodium-dependent serotonin transporter (Homo sapiens, UniProt P31645); assay: Inhibition of human recombinant SERT expressed in HEK cells; assay type: cell-based, HEK293
How it was run: (§1)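 HEK cells overexpressing human recombinant transporter; uptake inhibition read as block of a fluorescent substrate with a neurotransmitter uptake kit. Values averaged from at least n = 3, up to 2-fold variability.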

[2] = target: Voltage-gated inwardly rectifying potassium channel KCNH2 (Homo sapiens, UniProt Q12809); assay: Inhibition of human ERG expressed in CHO-K1 cells by electrophysiological assay; assay type: cell-based
Sequence of Voltage-gated inwardly rectifying potassium channel KCNH2 (Q12809 whole entry): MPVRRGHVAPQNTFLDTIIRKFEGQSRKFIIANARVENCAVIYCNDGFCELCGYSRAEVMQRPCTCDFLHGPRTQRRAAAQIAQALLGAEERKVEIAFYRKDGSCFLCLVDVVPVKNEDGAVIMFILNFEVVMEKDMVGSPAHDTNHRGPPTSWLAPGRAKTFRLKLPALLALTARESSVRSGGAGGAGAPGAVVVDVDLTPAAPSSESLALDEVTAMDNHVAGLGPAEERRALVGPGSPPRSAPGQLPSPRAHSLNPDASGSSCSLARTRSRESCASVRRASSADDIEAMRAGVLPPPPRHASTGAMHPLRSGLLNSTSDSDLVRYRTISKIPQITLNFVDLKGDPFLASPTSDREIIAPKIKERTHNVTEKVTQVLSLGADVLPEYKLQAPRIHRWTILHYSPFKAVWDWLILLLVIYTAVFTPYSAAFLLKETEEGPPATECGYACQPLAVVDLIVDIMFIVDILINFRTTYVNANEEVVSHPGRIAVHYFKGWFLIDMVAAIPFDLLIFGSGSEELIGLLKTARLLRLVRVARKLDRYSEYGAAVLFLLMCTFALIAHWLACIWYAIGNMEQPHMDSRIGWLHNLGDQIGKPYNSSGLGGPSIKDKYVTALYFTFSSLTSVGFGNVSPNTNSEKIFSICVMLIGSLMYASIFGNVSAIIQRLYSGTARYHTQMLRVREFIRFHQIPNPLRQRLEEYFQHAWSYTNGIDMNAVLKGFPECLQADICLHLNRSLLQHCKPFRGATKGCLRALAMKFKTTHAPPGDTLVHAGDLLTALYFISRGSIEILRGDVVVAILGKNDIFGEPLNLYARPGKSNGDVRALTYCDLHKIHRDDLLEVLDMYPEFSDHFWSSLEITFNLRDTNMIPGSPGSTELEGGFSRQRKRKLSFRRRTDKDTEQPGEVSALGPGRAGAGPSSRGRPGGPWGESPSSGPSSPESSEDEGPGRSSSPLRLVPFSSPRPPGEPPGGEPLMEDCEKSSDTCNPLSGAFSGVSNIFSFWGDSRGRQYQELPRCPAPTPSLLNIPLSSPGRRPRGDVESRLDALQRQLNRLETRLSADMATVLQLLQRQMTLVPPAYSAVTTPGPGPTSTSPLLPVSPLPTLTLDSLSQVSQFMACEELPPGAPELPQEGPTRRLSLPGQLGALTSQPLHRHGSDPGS

[3] = target: Sodium-dependent dopamine transporter (Homo sapiens, UniProt Q01959); assay: Inhibition of human recombinant DAT expressed in HEK cells; assay type: cell-based, HEK293
Sequence of Sodium-dependent dopamine transporter (Q01959 whole entry): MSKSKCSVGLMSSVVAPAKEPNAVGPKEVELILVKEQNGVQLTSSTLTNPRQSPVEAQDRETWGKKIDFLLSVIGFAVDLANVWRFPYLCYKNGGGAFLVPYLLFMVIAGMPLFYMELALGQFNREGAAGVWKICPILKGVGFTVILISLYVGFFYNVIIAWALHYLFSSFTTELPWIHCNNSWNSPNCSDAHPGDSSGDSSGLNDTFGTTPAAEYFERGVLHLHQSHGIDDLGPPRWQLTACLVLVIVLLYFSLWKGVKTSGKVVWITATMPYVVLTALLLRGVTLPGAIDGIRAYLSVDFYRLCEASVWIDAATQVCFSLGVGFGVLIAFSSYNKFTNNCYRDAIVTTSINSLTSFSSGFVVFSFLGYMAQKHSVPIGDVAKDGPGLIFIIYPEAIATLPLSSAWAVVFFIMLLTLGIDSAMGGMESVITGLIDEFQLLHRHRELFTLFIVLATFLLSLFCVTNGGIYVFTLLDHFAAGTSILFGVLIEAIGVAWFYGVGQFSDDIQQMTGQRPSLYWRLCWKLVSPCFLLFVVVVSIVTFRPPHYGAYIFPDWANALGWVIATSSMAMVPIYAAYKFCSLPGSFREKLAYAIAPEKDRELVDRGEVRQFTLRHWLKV

[4] = target: Sodium-dependent noradrenaline transporter (Homo sapiens, UniProt P23975); assay: Inhibition of human recombinant NET expressed in HEK cells; assay type: cell-based, HEK293; how it was run: as §1
Sequence of Sodium-dependent noradrenaline transporter (P23975 whole entry): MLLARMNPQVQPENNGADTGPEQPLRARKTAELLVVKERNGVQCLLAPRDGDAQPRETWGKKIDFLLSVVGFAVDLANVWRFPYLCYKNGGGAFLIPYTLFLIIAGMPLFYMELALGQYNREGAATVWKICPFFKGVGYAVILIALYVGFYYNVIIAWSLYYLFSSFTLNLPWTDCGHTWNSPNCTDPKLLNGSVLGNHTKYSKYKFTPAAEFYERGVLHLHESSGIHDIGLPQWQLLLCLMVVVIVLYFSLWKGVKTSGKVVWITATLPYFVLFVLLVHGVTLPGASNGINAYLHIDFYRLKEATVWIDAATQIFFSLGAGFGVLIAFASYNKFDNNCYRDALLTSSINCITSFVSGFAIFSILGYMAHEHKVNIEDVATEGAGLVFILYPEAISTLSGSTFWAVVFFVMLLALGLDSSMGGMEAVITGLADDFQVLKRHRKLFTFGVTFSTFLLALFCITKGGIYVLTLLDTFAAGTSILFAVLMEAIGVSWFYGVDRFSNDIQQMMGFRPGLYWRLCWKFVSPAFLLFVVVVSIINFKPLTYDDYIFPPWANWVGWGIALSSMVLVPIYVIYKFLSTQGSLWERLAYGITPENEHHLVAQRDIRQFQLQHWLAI

[5] = Intrinsic clearance in human liver microsomes; assay type: ADME, Microsome; details: read-out: CLH
How it was run: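 Human liver microsomes; intrinsic clearance reported in μL/min/mg.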

Cytochrome P450 2D6 = Cytochrome P450 2D6 (Homo sapiens, UniProt P10635); assay: Inhibition of CYP2D6 (unknown origin); assay type: ADME
Sequence of Cytochrome P450 2D6 (P10635 whole entry): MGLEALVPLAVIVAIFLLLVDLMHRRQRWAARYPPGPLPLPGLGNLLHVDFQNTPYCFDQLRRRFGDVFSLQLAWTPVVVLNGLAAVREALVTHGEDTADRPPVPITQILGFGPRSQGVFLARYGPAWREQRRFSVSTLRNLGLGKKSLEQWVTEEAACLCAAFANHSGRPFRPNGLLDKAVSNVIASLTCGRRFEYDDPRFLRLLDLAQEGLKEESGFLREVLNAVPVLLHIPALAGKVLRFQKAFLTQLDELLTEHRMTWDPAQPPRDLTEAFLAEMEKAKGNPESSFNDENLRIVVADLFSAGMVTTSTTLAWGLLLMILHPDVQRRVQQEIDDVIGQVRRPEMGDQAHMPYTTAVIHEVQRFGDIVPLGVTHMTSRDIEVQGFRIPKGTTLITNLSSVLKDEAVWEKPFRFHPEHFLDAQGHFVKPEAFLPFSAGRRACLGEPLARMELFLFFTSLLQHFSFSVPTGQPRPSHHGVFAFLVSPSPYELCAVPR

Plasma = assay: Fraction unbound in Long Evans rat plasma; assay type: ADME, cell-free
[6] = Ratio of drug level in whole brain to plasma in Long Evans rat; assay type: ADME, cell-free; details: whole brain and plasma, read-out: BPR
Rattus norvegicus [7] = assay: In vivo NET occupancy in sc dosed Long Evans rat thalamus [3H]-MeNER administered 30 mins before [3H]-MeNER challenge measured after 90 mins; assay type: functional
How it was run: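 Rats received test compound, then 30 min later sc [3H]MeNER as the NET radioligand, counted in thalamus. […] Mean reported; 95% CI typically ± half the mean.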

Rattus norvegicus [8] = organism: Rattus norvegicus; assay: animal or person; assay type: functional, organism-based; details: Long Evans, Striatum
Rattus norvegicus [9] = assay: In vivo NET occupancy in sc dosed Long Evans rat thalamus assessed as unbound plasma levels equaling 50% occupancy using [3H]-MeNER administered 30 mins before [3H]-MeNER challenge measured after 90 mins; assay type: functional, organism-based
[10] = Metabolic stability of the compound assessed as GSH adduct formation; assay type: ADME
Rattus norvegicus [11] = assay: Antidepressant activity in sc dosed Sprague-Dawley rat assessed as increase of locomotor activity and stereotypic behavior; assay type: functional, organism-based
How it was run: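 Rats were dosed sc. Spontaneous locomotion was scored over the last 15 min of the session: distance traveled from beam breaks, and stereotypy from repeated breaks of the same beam. Data are group means ± SEM, compared with vehicle by one-way ANOVA.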

Rattus norvegicus [12] = assay: Antidepressant activity in Sprague-Dawley rat assessed as reduction of immobility time at 0.7 mg/kg, sc measured for 5 mins by forced swimming test; assay type: functional, organism-based; set-up: dose 0.7 mg/kg
How it was run: (§2)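 Sprague–Dawley rats dosed sc, then scored for immobility time in the forced-swim test. The positive control was desipramine at 15 mg/kg ip. Data are group means ± SEM, compared with vehicle by one-way ANOVA.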

Rattus norvegicus [13] = assay: Antidepressant activity in Sprague-Dawley rat assessed as reduction of immobility time at 2.4 to 7.3 mg/kg, sc measured for 5 mins by forced swimming test; assay type: functional, organism-based; how it was run: as §2
Rattus norvegicus [14] = assay: In vivo DAT occupancy in sc dosed Long Evans rat striatum using [3H]PE2I administered 30 mins before [3H]PE2I challenge measured after 60 mins
Rattus norvegicus [15] = assay: Antidepressant activity in Sprague-Dawley rat assessed as reduction of immobility time at 1 to 30 mg/kg, sc measured for 5 mins by forced swimming test; assay type: functional, organism-based; how it was run: as §2
Rattus norvegicus [16] = assay: In vivo DAT occupancy in sc dosed Long Evans rat striatum using [3H]-PE2I administered 30 mins before [3H]-PE2I 35428 challenge measured after 60 mins; assay type: functional
How it was run: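 Test compound given sc to rats; 30 min later [3H]PE2I given sc as DAT radioligand, quantified in striatum. […] Mean reported, 95% CI typically ± half the mean.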

Rattus norvegicus [17] = assay: Antidepressant activity in Sprague-Dawley rat assessed as reduction of immobility time at 0.3 mg/kg, sc measured for 5 mins by forced swimming test; assay type: functional, organism-based; set-up: dose 0.3 mg/kg; how it was run: as §2
Rattus norvegicus [18] = assay: In vivo DAT occupancy in sc dosed Long Evans rat striatum assessed as unbound plasma levels equaling 50% occupancy using [3H]WIN 35428 administered 30 mins before [3H]WIN 35428 challenge measured after 60 mins; assay type: functional, organism-based
Rattus norvegicus [19] = assay: Antidepressant activity in Sprague-Dawley rat assessed as reduction of immobility time at 1 mg/kg, sc measured for 5 mins by forced swimming test; assay type: functional, organism-based; set-up: dose 1 mg/kg
How it was run: (§3)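 Rats (Sprague–Dawley) given test compound sc, then scored in forced-swim test for immobility time. Vehicle group comparison; desipramine control dosed 15 mg/kg ip. Data as group means ± SEM; significance vs vehicle by one-way ANOVA.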

Rattus norvegicus [20] = assay: Antidepressant activity in Sprague-Dawley rat assessed as reduction of immobility time at 3 to 10 mg/kg, sc measured for 5 mins by forced swimming test; assay type: functional, organism-based; how it was run: as §3

Sequence of Sodium-dependent serotonin transporter (P31645 whole entry): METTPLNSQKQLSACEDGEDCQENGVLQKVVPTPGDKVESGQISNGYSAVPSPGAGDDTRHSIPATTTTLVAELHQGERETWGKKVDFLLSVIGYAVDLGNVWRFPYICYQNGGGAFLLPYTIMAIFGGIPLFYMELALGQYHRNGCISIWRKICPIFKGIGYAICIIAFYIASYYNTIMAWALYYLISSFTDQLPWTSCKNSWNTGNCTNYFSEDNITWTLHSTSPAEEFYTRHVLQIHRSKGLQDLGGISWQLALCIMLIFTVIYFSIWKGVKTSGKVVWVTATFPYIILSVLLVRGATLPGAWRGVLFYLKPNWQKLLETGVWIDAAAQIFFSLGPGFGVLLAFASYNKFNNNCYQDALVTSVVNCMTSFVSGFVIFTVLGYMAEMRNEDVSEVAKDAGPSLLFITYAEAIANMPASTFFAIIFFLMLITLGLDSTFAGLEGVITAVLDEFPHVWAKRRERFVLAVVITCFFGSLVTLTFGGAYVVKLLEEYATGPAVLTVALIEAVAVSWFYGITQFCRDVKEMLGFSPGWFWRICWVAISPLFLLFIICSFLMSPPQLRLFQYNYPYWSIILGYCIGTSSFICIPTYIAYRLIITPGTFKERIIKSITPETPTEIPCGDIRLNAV

| pIC50 (Cytochrome P450 2D6) | Structure (SMILES) | pKi [1] | pIC50 [2] | pKi [3] | pKi [4] | microsomal CLint [5] [µL/min/mg] | further results |
| --- | --- | --- | --- | --- | --- | --- | --- |
| 5.41 | COCCN1CC=CC[C@H](c2ccc(Cl)c(Cl)c2)C1 | 6.27 | 5.28 | 8.05 | 7.82 | 150 | – |
| < 4.70 | OCC[C@]1(c2ccc(Cl)c(Cl)c2)CCCNC1 | 7.38 | < 4.48 | 8.03 | 8.48 | < 4 | – |
| – | Clc1ccc(C2CC=CCNC2)cc1 (stereo unspecified) | – | < 4.51 | 7.60 | 6.60 | – | – |
| – | CN1CC=CC[C@@H](c2ccc(Cl)c(Cl)c2)C1 | 6.89 | – | 7.89 | 7.27 | 86 | – |
| – | CN1CC=CC[C@H](c2ccc(Cl)c(Cl)c2)C1 | 7.08 | – | 8.52 | 7.92 | 51 | – |
| – | CN1CCCCC(c2ccc(Cl)c(Cl)c2)C1 (racemic) | 6.59 | 5.00 | 8.10 | 7.13 | – | – |
| 5.18 | C1=CCC(c2ccc3ccccc3c2)CNC1 (stereo unspecified) | 7.20 | – | 8.00 | 7.60 | 94 | – |
| 5.11 | C1=CCC(c2cc3ccccc3o2)CNC1 (stereo unspecified) | 6.62 | 4.72 | 7.64 | 7.34 | 83 | – |
| – | OCC[C@@]1(c2cc3ccccc3o2)CCCNC1 | – | – | 6.40 | 6.37 | – | – |
| < 4.70 | OCC[C@]1(c2cc3ccccc3o2)CCCNC1 | 6.64 | – | 8.22 | 8.40 | 22 | Cp(f) (Plasma): 75%; Kp [6]: 5.8; ED50 (Rattus norvegicus [7]): 0.17 mg/kg; pEC50 (Rattus norvegicus [8]): 7.48; pEC50 (Rattus norvegicus [9]): 8.25; Stability [10]: Stable; Activity (Rattus norvegicus [11]): inactive; Activity (Rattus norvegicus [12]): inactive; Activity (Rattus norvegicus [13]): Active; ED50 (Rattus norvegicus [14]): 0.8 mg/kg |
| < 4.70 | OCCN1CC=CC[C@H](c2ccc(Cl)c(Cl)c2)C1 | 6.82 | 5.00 | 7.43 | 7.92 | 52 | – |
| – | Clc1cccc(C2CC=CCNC2)c1 (stereo unspecified) | – | < 4.48 | 6.62 | 6.37 | – | – |
| 5.17 | CN1CC=CCC(c2cc3ccccc3o2)C1 (stereo unspecified) | 6.10 | 4.82 | 7.22 | 6.92 | 97 | – |
| – | CN1CC=CCC(c2ccc(Cl)c(Cl)c2)C1 (racemic) | 7.00 | – | 8.30 | 7.24 | 57 | – |
| < 4.70 | OCC[C@@]1(c2ccc(Cl)c(Cl)c2)CCCNC1 | 6.60 | < 4.48 | 6.85 | 6.60 | < 4 | – |
| < 4.70 | CN1Cc2c(N)cccc2C(c2ccccc2)C1 (racemic) [NOMIFENSINE] | – | < 4.57 | – | – | 37 | Activity (Rattus norvegicus [15]): Active; Cp(f) (Plasma): 60.5%; Kp [6]: 10.1; ED50 (Rattus norvegicus [7]): 0.05 mg/kg; ED50 (Rattus norvegicus [16]): 0.7 mg/kg; Activity (Rattus norvegicus [11]): Dose-dependent effect; Activity (Rattus norvegicus [17]): inactive |
| – | Cc1cc(C2CC=CCNC2)ccc1Cl (stereo unspecified) | – | 4.59 | 7.62 | 6.77 | – | – |

| Structure (SMILES) | pIC50 (Cytochrome P450 2D6) | pKi [1] | pIC50 [2] | pKi [3] | pKi [4] | microsomal CLint [5] [µL/min/mg] | further results |
| --- | --- | --- | --- | --- | --- | --- | --- |
| Fc1ccc(C2CC=CCNC2)cc1Cl (stereo unspecified) | 5.19 | 5.82 | – | 7.17 | 6.89 | 15 | – |
| Cc1ccc(C2CC=CCNC2)cc1Cl (stereo unspecified) | 5.25 | 6.22 | < 4.57 | 7.31 | 7.08 | 100 | – |
| Clc1ccc([C@@H]2CC=CCNC2)cc1Cl | 5.51 | 6.38 | – | 8.10 | 7.62 | 50 | – |
| Clc1ccc(C2CCCCNC2)cc1Cl (racemic) | 5.64 | 6.85 | 5.21 | 7.96 | 6.89 | 35 | – |
| Clc1ccc(C2CC=CCNC2)cc1Cl (racemic) | 5.29 | 6.66 | – | 8.22 | 7.18 | 30 | – |
| Cc1cc(C2CC=CCN(C)C2)ccc1Cl (stereo unspecified) | 4.74 | 6.57 | 4.59 | 7.64 | 6.89 | 85 | – |
| Clc1ccc([C@H]2CC=CCNC2)cc1Cl | 5.41 | 6.66 | – | 8.22 | 7.77 | 33 | Cp(f) (Plasma): 7.7%; Kp [6]: 4.8; ED50 (Rattus norvegicus [7]): 0.5 mg/kg; ED50 (Rattus norvegicus [16]): 0.8 mg/kg; pEC50 (Rattus norvegicus [18]): 6.66; pEC50 (Rattus norvegicus [9]): 7.34; Stability [10]: Stable; Activity (Rattus norvegicus [11]): Dose-dependent effect; Activity (Rattus norvegicus [19]): inactive; Activity (Rattus norvegicus [20]): Active |
